KCNK3 block = human KCNK3 channel inhibition, primary screen; O14649; CHO-KCNK3 thallium flux, FluxOR fluorescence; active compounds read low; B-score at 10 µM; 340,000 compounds, 0.84% hits; AID 602410;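 active = B-score under library mean minus 4 SD, starting fluorescence ratio at most library mean plus 5 SD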;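 also: more negative B-score means stronger inhibition of thallium flux through KCNK3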
Kir21 block = inhibitors of mouse Kir2.1 inward-rectifier potassium channel. 310,000 compounds, 0.85% hits. HEK293-Kir2.1, FluxOR thallium flux fluorescence; active compounds read low. B-score at 10 µM. AID 1672;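 active = fluorescence ratio B-score at or below minus 3 SD of library scores, with starting-brightness B-score within 2 SD, cut at about -4.2 in these data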;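 also: channel flux triggered by added potassium and thallium sulfate stimulus; B-score of peak minus minimum fluorescence over baseline after thallium stimulus; more negative B-score means stronger Kir2.1 block with less thallium influx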
Target sequence (P35561 whole entry, looked up): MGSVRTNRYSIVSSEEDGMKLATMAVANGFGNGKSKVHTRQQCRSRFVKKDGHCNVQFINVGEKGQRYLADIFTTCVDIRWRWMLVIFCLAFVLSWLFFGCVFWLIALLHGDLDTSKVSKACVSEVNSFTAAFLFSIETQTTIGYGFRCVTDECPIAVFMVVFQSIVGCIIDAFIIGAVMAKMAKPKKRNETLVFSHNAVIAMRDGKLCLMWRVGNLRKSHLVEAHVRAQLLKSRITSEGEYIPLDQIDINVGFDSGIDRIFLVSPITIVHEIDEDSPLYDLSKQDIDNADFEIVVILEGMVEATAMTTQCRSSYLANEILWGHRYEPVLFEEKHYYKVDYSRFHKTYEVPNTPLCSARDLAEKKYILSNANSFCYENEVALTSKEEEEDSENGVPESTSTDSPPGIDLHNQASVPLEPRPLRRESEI
KCNK9 inh = human KCNK9 channel inhibition. Q9NPC2. AID 488922. 310,000 compounds, 1.2% hits. B-score at 10 µM. HEK293 KCNK9, FluxOR thallium flux fluorescence; active compounds read low;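 active = ratio B-score over 3 SD below the library mean, with starting fluorescence within 5 SD of its mean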;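 also: negative B-score means less thallium flux so channel inhibition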
Target sequence (Q9NPC2 whole entry, looked up): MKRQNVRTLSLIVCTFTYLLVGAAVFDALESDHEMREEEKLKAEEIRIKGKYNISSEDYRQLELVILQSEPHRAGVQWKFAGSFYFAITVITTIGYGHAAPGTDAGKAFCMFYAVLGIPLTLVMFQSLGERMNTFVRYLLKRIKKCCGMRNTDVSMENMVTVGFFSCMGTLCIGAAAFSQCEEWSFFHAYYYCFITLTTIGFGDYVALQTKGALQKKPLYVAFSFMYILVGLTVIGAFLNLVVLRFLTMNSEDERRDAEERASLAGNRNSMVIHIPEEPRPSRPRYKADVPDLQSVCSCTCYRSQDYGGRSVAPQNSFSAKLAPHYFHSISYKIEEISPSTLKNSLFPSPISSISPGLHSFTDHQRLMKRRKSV
KCNQ1 block = inhibitors of human KCNQ1 potassium channel | CHO-K1 KCNQ1, FluxOR thallium flux fluorescence; active compounds read high | AID 2642 | 310,000 compounds, 1.3% hits | B-score at 10 µM;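 active = compounds whose thallium flux B-score, printed positive for inhibition, exceeds three library SD while starting fluorescence stays within three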;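 also: channel opened by potassium depolarization with thallium stimulus after 20 min compound exposure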
hERG protect = compounds protecting human hERG from proarrhythmic drug block; CHO-hERG, FluxOR thallium flux, dofetilide IC70 present; activation (rescue from dofetilide block), less the hit threshold, % at 10 µM; 310,000 compounds, 0.51% hits;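 active = activation above the mean of controls blocked by dofetilide plus 5 SD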;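 also: thallium influx through hERG after potassium depolarization seen as dye fluorescence rise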
KCNQ1 pot = human KCNQ1 channel potentiation or activation. P51787. CHO-K1 KCNQ1, thallium flux FluxOR fluorescence; active compounds read high. B-score at 10 µM. 310,000 compounds, 0.35% hits. AID 2648;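 active = fluorescence ratio B-score, a plate-corrected score, at least three library SD, with initial intensity B-score within 5 SD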
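Medium – assay buffer, equal DMSO in all wells · Material – CHO-K1 cell line with stable KCNQ1 potassium channel expression · Signal – kinetic FluxOR thallium fluorescence, 10-s 1-Hz baseline, 110-s post-stimulus read · Compound – single concentration per compound, DMSO matched to controls · Schedule – 37 °C overnight plating, 90-min dark dye load, 20-min compound pretreatment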
KCNK9 inh conf = human KCNK9 inhibitor confirmation; shares compounds with KCNK9 inh; HEK293 KCNK9 cells, FluxOR thallium flux fluorescence; inhibition, % at 10 µM; 4,900 compounds, 43% hits;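 active = thallium signal inhibited by more than 5 SD of the compound-free buffer control wells, on both duplicate plates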
Kir21 sel = selectivity of KCNK9 modulators against mouse Kir2.1. AID 492993. shares compounds with KCNK9 inh. inhibition, % at 10 µM. 4,900 compounds, 4% hits. Kir2.1 cells, FluxOR thallium flux fluorescence;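 active = thallium signal drop more than 5 SD beyond the mean of the no-compound control wells, seen in both duplicate plates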;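 also: signal is fluorescence rise after thallium addition divided by baseline fluorescence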
HEK293 Tl ctr = second check of KCNK9 modulator effects in non-induced HEK293 cells. shares compounds with KCNK9 inh. FluxOR thallium flux. inhibition, % at 10 µM. 4,900 compounds, 40% hits. AID 492997;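 active = thallium signal drop beyond 5 SD of the untreated control mean, on both duplicate plates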
Each line names hits and unclear results; the compound was inactive in the other large screens (follow-up assays come after a bar, where shown). In the library only some 3.8% were active in any assay of this set; here they are far more common.

CCN(C[C@H]1N[C@@](Cc2ccccc2)(C(=O)OC)[C@H]2C(=O)N(C)C(=O)[C@@H]12)C(=O)COC	none (no result: Kir21 block, KCNK9 inh, KCNQ1 block, hERG protect, KCNQ1 pot)
Cc1cccc(S(=O)(=O)N2CCn3cccc3C2C)c1 (stereo not drawn)	none (no result: Kir21 block, KCNK9 inh, KCNQ1 block, hERG protect, KCNQ1 pot)
CC(C)C[C@H](NC(=O)[C@H](Cc1ccccc1)n1c(=O)[nH]c2ccccc2c1=O)C(=O)N1CCC[C@@H]1C(=O)O	none
Cc1cc(NC(=O)CSCC(=O)Nc2cc(Cl)ccc2N2CCN(C)CC2)no1	none (no result: Kir21 block, KCNK9 inh, KCNQ1 block, hERG protect, KCNQ1 pot)
C[C@H](CO)N1C[C@H](C)[C@@H](CN(C)S(=O)(=O)c2ccccc2)Oc2ccc(NS(=O)(=O)c3cccs3)cc2C1=O	none (no result: Kir21 block, KCNK9 inh, KCNQ1 block, hERG protect, KCNQ1 pot)
Cc1ccc(N(Cc2ccc([N+](=O)[O-])cc2)C(=O)c2ccco2)cc1C	KCNK9 inh -13 | KCNK9 inh conf 56% | Kir21 sel inactive | HEK293 Tl ctr 42%
CCCCC(=NCCc1c(C)[nH]c2ccc(OC)cc12)C1=C(O)CC(c2ccccc2)CC1=O (stereo not drawn)	none | KCNK9 inh conf inactive | Kir21 sel inactive | HEK293 Tl ctr inactive
Cc1sc2c(c1C)C(=O)/C(=C\Nc1ccncc1)S(=O)(=O)N2C	none
O=C(NNC(=S)NC1CCCCC1)c1sc2ccccc2c1Cl	none
O=C(O)c1cc(=O)c2cc(Cl)ccc2o1	none
COc1ccccc1C(=O)Nc1ccccc1N1CCCCC1	none
Cc1cccc(-c2ncc(CN3CCN(CC(C)C)C(CCO)C3)cn2)c1 (stereo not drawn)	none | KCNK9 inh conf inactive | Kir21 sel inactive | HEK293 Tl ctr inactive
CCOC(=O)c1ccccc1NC(=O)c1c(F)c(F)c(F)c(F)c1F	none | KCNK9 inh conf inactive | Kir21 sel inactive | HEK293 Tl ctr inactive
COc1cccc(CN(C)C(=O)Cc2c[nH]c3ccccc23)c1OC	none
O=C(Nc1nccs1)c1cn(-c2ccccc2)nc1-c1ccccc1	none
COc1ccccc1/C=C/C=N\N1CCN(Cc2ccccc2Cl)CC1	none | KCNK9 inh conf inactive | Kir21 sel inactive | HEK293 Tl ctr inactive
COc1ccc(CN2CCN(S(=O)(=O)c3ccc(C)cc3)CC2)cc1Br	none | KCNK9 inh conf inactive | Kir21 sel inactive | HEK293 Tl ctr inactive
O=C(CCSc1ccccc1Cl)Nc1cccc([N+](=O)[O-])c1	none | KCNK9 inh conf inactive | Kir21 sel inactive | HEK293 Tl ctr 30%
O=C(O)c1ccc2c(=O)n3c(nc2c1)/C(=C/c1ccc(Cl)c(Cl)c1)CC3	none
CCC(=O)/C=C1/Sc2ccccc2N1CC	none
Cc1ccc(S(=O)(=O)Oc2ccc(/C=C3/C(=N)N4C(=NC3=O)SN=C4S(C)(=O)=O)cc2)cc1	none
Cc1ccc(NC(=O)C2CCN(S(=O)(=O)c3cc([N+](=O)[O-])ccc3Cl)CC2)nc1	none (no result: Kir21 block, KCNK9 inh, KCNQ1 block, hERG protect, KCNQ1 pot)
COc1cccc(/C=N/Nc2ncnc3scc(-c4ccccc4)c23)c1O	none | KCNK9 inh conf inactive | Kir21 sel inactive | HEK293 Tl ctr inactive
COCCn1c(SCc2ccc(F)cc2)nc2ccccc2c1=O	KCNK9 inh -15 | KCNK9 inh conf 68% | Kir21 sel inactive | HEK293 Tl ctr 38%
CCc1ccccc1N(C)S(=O)(=O)c1ccc2[nH]cc(C(=O)N3CCc4ccccc43)c(=O)c2c1	KCNK9 inh -9.3 | KCNK9 inh conf inactive | Kir21 sel inactive | HEK293 Tl ctr 26%
COc1ccc(N/C(C)=C/C(=O)c2ccccc2)cc1	none
COC(=O)C1(Cc2cc(-c3ccc([N+](=O)[O-])cc3)no2)CCN(C(=O)OC(C)(C)C)CC1	none
Cc1c(N2C(=O)/C(=C\c3cccc4ccccc34)SC2=S)c(=O)n(-c2ccccc2)n1C	KCNK3 block -9.4 | KCNK9 inh conf inactive | Kir21 sel inactive | HEK293 Tl ctr inactive
COc1ccc(S(=O)(=O)N2CCc3ccccc32)cc1C(=O)N1CCOCC1	none
CC(C)NC(=O)CCCc1cn(C)c2ccccc12	none
NS(=O)(=O)c1ccc(NC(=O)COC(=O)/C=C/c2ccc([N+](=O)[O-])cc2)cc1	none
CC(=O)C(Cc1ccccc1)NC(=O)COC(=O)CCN1C(=O)C2CC=CCC2C1=O (stereo not drawn)	none
O=C(Nc1ccc(F)cc1)c1nc(S(=O)(=O)Cc2ccccc2)ncc1Cl	KCNK9 inh -9 | KCNK9 inh conf 47% | Kir21 sel inactive | HEK293 Tl ctr inactive
C#CCNC(=O)C1=C[C@@H](c2ccc(Br)cc2)C[C@@H](OCc2ccc(CO)cc2)O1	none
O=C1c2cccc(OCc3ccc(F)cc3)c2CCN1Cc1ccccc1	KCNK9 inh -11 | KCNK9 inh conf 70% | Kir21 sel inactive | HEK293 Tl ctr 48%
CC(C)COc1ccc(C(=O)Nc2scc(-c3ccc(Cl)cc3Cl)c2C(N)=O)cc1	none | KCNK9 inh conf inactive | Kir21 sel inactive | HEK293 Tl ctr inactive
O=C(Cn1c(CO)nc2ccccc21)NCCc1ccc(F)cc1	none
CC(C)CC(=O)C1CCCN(C(=O)c2ccc3oc(Cc4ccccc4)nc3c2)C1 (stereo not drawn)	none | KCNK9 inh conf inactive | Kir21 sel inactive | HEK293 Tl ctr inactive
COc1cccc(Cn2cnc3c(NS(=O)(=O)c4cccc(Cl)c4Cl)c(C)c(C)cc32)c1	KCNK9 inh -13 | KCNK9 inh conf 72% | Kir21 sel inactive | HEK293 Tl ctr inactive
c1ccc(Cc2nnc(Sc3ccccc3)c3ccccc23)cc1	KCNK9 inh -8.53 | KCNK9 inh conf 46.0% | Kir21 sel inactive | HEK293 Tl ctr 37.0%
CC(C)(C)c1ccc(C(=O)NCC2CCCN2S(=O)(=O)c2ccccc2)cc1 (stereo not drawn)	none | KCNK9 inh conf inactive | Kir21 sel inactive | HEK293 Tl ctr inactive
CCOC(=O)c1ccccc1NC(=S)N1CC(C)CC(C)C1 (stereo not drawn)	none | KCNK9 inh conf inactive | Kir21 sel inactive | HEK293 Tl ctr inactive
COc1ccc(NC(=O)c2ccc(-c3ccc([N+](=O)[O-])cc3)o2)cc1OC	KCNK9 inh -16 | KCNK9 inh conf 56% | Kir21 sel inactive | HEK293 Tl ctr 26%
CCc1ccc(NC(=O)C(C)Sc2nnc(CN3CCCC3)o2)cc1 (stereo not drawn)	none (no result: Kir21 block, KCNK9 inh, KCNQ1 block, hERG protect, KCNQ1 pot)
CCN(CC)Cc1c(O)ccc2occ(C(=O)c3ccc(OC)cc3)c12	none
O=C(C/C=N/OCc1ccccc1F)c1cnc(-c2ccc(Cl)cc2)s1	none | KCNK9 inh conf inactive | Kir21 sel inactive | HEK293 Tl ctr inactive
Cc1cc(C)cc(NC(=O)c2cccn2-c2ncc(C(F)(F)F)cc2Cl)c1	none | KCNK9 inh conf inactive | Kir21 sel inactive | HEK293 Tl ctr inactive
CN(C)S(=O)(=O)c1cccc(NC(=S)Nc2ccc(Cl)cc2Cl)c1	none

From PubChem BioAssay
